Assay results taken from ChEMBL document CHEMBL3352402, “Pharmacological evaluation and docking studies of α,β-unsaturated carbonyl based synthetic compounds as inhibitors of secretory phospholipase A₂, cyclooxygenases, lipoxygenase and proinflammatory cytokines” (Bioorg Med Chem, 2014).
The source made the active and inactive calls. No cut-off for these calls is given here.

How the values were obtained:
[1] = Inhibition of sPLA2-V (unknown origin) using substrate 1,2-bis(heptanoylthio)-glycerophosphocholine by Ellman's method based photometric assay; parameters: species or system Homo sapiens
[2] = target: T1, Prostaglandin G/H synthase 1 (Ovis aries, UniProt P05979); experiment: Inhibition of ovine COX1 using arachidonic acid substrate assessed as PGE2 production ELISA method after 2 mins
T1 sequence (P05979 whole entry): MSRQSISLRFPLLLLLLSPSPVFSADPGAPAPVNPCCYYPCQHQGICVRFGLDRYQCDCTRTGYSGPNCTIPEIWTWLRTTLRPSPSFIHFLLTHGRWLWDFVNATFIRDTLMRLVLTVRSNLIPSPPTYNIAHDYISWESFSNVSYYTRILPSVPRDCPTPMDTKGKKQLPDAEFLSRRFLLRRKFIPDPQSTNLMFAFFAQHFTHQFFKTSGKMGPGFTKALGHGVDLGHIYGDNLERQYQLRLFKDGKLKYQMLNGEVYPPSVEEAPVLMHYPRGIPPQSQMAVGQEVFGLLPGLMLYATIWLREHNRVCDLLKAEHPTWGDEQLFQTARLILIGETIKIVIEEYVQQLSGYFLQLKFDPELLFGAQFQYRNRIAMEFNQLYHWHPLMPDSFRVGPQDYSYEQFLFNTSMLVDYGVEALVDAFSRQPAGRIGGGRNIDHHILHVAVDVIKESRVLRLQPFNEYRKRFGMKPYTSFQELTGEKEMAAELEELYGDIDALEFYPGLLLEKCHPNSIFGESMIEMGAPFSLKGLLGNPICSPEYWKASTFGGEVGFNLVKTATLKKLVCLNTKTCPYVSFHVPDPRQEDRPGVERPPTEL

[3] = target: T2, Prostaglandin G/H synthase 2 (Homo sapiens, UniProt P35354); experiment: Inhibition of human recombinant COX2 using arachidonic acid substrate assessed as PGE2 production ELISA method after 2 mins
T2 sequence (P35354 whole entry): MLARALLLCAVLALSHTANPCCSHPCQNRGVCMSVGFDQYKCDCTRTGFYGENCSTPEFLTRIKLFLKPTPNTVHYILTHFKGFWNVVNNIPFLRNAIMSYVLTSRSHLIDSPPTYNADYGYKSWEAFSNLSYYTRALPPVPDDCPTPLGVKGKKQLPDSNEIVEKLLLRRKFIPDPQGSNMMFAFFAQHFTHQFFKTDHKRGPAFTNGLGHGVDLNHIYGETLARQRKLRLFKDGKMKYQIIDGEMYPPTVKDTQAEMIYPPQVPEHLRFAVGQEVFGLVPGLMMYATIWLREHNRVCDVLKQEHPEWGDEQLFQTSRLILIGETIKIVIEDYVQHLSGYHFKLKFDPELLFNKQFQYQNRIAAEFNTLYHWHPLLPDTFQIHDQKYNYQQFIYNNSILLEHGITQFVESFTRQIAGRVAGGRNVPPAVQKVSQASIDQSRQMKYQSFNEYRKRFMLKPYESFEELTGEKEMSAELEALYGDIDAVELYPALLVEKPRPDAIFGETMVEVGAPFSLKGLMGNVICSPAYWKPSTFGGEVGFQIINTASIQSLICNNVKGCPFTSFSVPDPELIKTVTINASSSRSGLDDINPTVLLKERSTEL

Lipoxygenase = Lipoxygenase (Glycine max, UniProt Q39829); experiment: Inhibition of soybean lipoxygenase after 5 mins by colorimetric assay
Procedure, shortened: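 Purified soybean lipoxygenase resuspended in 0.1 M Tris-HCl, pH 7. Enzyme plus test sample was started with substrate (dissolved in KOH, diluted to 1 mM) at room temperature for 5 min. Chromogen was added for 5 min to stop the reaction, then absorbance read at 490 nm. Activity is relative to enzyme plus substrate alone.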

RAW264.7 [4] = experiment: Immunostimulatory activity in mouse RAW264.7 cells assessed as stimulation of IL6 release at 10 uM per-treated with compound for 2 hrs before LPS challenge for 22 hrs by ELISA method; format: functional, cell-based
Procedure, shortened: (§1)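 RAW 264.7 macrophages grown in DMEM with 10% heat-inactivated FBS and 1% Pen Strep, 37°C, 5% CO2. Pretreated 2 h with compound (10 µM) or vehicle, then LPS (0.5 µg/ml, in PBS) 22 h. Medium was centrifuged and cytokine measured by mouse ELISA. Levels were normalized to total protein of the cell pellet and expressed as percent of LPS control. Triplicates, mean ± SEM.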

RAW264.7 [5] = experiment: Inhibition of TNFalpha expression in mouse RAW264.7 cells at 10 uM per-treated with compound for 2 hrs before LPS challenge for 22 hrs by ELISA method; format: functional
RAW264.7 [6] = experiment: Inhibition of IL6 release in mouse RAW264.7 cells at 10 uM per-treated with compound for 2 hrs before LPS challenge for 22 hrs by ELISA method; format: functional; procedure, shortened: as §1
RAW264.7 [7] = experiment: Immunostimulatory activity in mouse RAW264.7 cells assessed as stimulation of TNFalpha expression at 10 uM per-treated with compound for 2 hrs before LPS challenge for 22 hrs by ELISA method; format: functional, cell-based; procedure, shortened: as §1
[8] = target: Lipoxygenase (Glycine max) (UniProt Q39829); experiment: Inhibition of soybean lipoxygenase at 40 ug/mL after 5 mins by colorimetric assay

CN(C)c1ccc(/C=C2\CN(Cc3ccccc3)C/C(=C\c3ccc(N(C)C)cc3[N+](=O)[O-])C2=O)c([N+](=O)[O-])c1
IC50 [1]: 15.2 µM | IC50 [2]: 14.6 µM | IC50 [3]: 19.2 µM | IC50 (Lipoxygenase): 211 µM

CN(C)c1ccc(/C=C2/CCC/C(=C\c3ccc(N(C)C)cc3[N+](=O)[O-])C2=O)c([N+](=O)[O-])c1
IC50 [1]: 11.2 µM | IC50 [2]: 0.42 µM | IC50 [3]: > 100 µM | IC50 (Lipoxygenase): 29.3 µM

CN(C)c1ccc(/C=C2\CCc3ccccc3C2=O)c([N+](=O)[O-])c1
IC50 [1]: 37.6 µM | IC50 [2]: 21.5 µM | IC50 [3]: 28 µM | Activity (RAW264.7 [4]): Active

CN(C)c1ccc(/C=C2\CNC/C(=C\c3ccc(N(C)C)cc3[N+](=O)[O-])C2=O)c([N+](=O)[O-])c1
IC50 [1]: 4.19 µM | IC50 [2]: 0.67 µM | IC50 [3]: 7.88 µM | IC50 (Lipoxygenase): 39.5 µM | inhibition at 10 µM (RAW264.7 [5]): 73% | inhibition at 10 µM (RAW264.7 [6]): 76%

O=C1/C(=C/c2ccc(N3CCCC3)cc2)CN(Cc2ccccc2)C/C1=C\c1ccc(N2CCCC2)cc1
IC50 [1]: 19.2 µM | IC50 [2]: 51.3 µM | IC50 [3]: 57.2 µM

O=C1/C(=C/c2ccc(N3CCCC3)cc2)COC/C1=C\c1ccc(N2CCCC2)cc1
IC50 [1]: 15.2 µM | IC50 [2]: 39.4 µM | IC50 [3]: > 100 µM

CN(C)c1ccc(/C=C2\CC/C(=C\c3ccc(N(C)C)cc3[N+](=O)[O-])C2=O)c([N+](=O)[O-])c1
IC50 [1]: 38.4 µM | IC50 [3]: > 100 µM

O=C1/C(=C/c2ccc(N3CCCC3)cc2)CCc2ccccc21
IC50 [1]: 54.2 µM | IC50 [2]: 33.5 µM | IC50 [3]: > 100 µM

O=C1/C(=C/c2ccc(N3CCCC3)cc2)CC/C1=C\c1ccc(N2CCCC2)cc1
IC50 [1]: 55.7 µM | IC50 [2]: 37.8 µM | IC50 [3]: 46.2 µM | Activity (RAW264.7 [7]): Active

CCOC(OCC)c1ccc(/C=C2\CN(C)C/C(=C\c3ccc(C(OCC)OCC)cc3)C2=O)cc1
IC50 [1]: 4.21 µM | IC50 [3]: 38.2 µM | IC50 (Lipoxygenase): 65.6 µM | inhibition [8]: 67.6% | inhibition at 10 µM (RAW264.7 [5]): 73% | inhibition at 10 µM (RAW264.7 [6]): 76%

CCOC(OCC)c1ccc(/C=C2\CCC/C(=C\c3ccc(C(OCC)OCC)cc3)C2=O)cc1
IC50 [1]: 12.6 µM | IC50 [3]: 17.4 µM | IC50 (Lipoxygenase): 83.1 µM

CCOC(OCC)c1ccc(/C=C2\COC/C(=C\c3ccc(C(OCC)OCC)cc3)C2=O)cc1
IC50 [1]: 8.76 µM | IC50 [3]: 11.2 µM | IC50 (Lipoxygenase): 91 µM | inhibition at 10 µM (RAW264.7 [5]): 73%

CN(C)c1ccc(/C=C/C(=O)C2CCc3ccccc3C2=O)c([N+](=O)[O-])c1 (stereo not given)
IC50 [1]: 22.2 µM | IC50 [2]: 29.3 µM | IC50 [3]: 37.7 µM | IC50 (Lipoxygenase): 157 µM

O=C1/C(=C/c2ccc(N3CCCC3)cc2)CCC/C1=C\c1ccc(N2CCCC2)cc1
IC50 [1]: 28.3 µM | IC50 [2]: 33.5 µM | IC50 [3]: 54.3 µM

C[C@@H]1C[C@H]2[C@@H]3CCC4=CC(=O)C=C[C@]4(C)[C@@]3(F)[C@@H](O)C[C@]2(C)[C@@]1(O)C(=O)CO [DEXAMETHASONE]
IC50 [1]: 0.61 µM

CN1C/C(=C\c2ccc(N3CCCC3)cc2)C(=O)/C(=C/c2ccc(N3CCCC3)cc2)C1
IC50 [1]: 11.2 µM | IC50 [2]: 69.2 µM | IC50 [3]: > 100 µM

O=C(/C=C/c1ccc(N2CCCC2)cc1)C1CCc2ccccc2C1=O (stereo not given)
IC50 [1]: 44.1 µM | IC50 [3]: 61.2 µM | Activity (RAW264.7 [4]): Active

CC(Cc1ccc(O)c(O)c1)C(C)Cc1ccc(O)c(O)c1 (stereo not given) [NORDIHYDROGUAIARETIC ACID]
IC50 (Lipoxygenase): 9.23 µM

CCOC(OCC)c1ccc(/C=C/C(=O)/C=C/c2ccc(C(OCC)OCC)cc2)cc1
IC50 [1]: 19.2 µM | IC50 [2]: 3.22 µM | IC50 [3]: 31.5 µM | IC50 (Lipoxygenase): 210 µM | inhibition at 10 µM (RAW264.7 [6]): 76%

CCOC(OCC)c1ccc(/C=C2\CNC/C(=C\c3ccc(C(OCC)OCC)cc3)C2=O)cc1
IC50 [1]: 7.14 µM | IC50 [3]: 27.7 µM | IC50 (Lipoxygenase): 88.4 µM | inhibition at 10 µM (RAW264.7 [5]): 91% | inhibition at 10 µM (RAW264.7 [6]): 91%

CCOC(OCC)c1ccc(/C=C2\CN(Cc3ccccc3)C/C(=C\c3ccc(C(OCC)OCC)cc3)C2=O)cc1
IC50 [1]: 17.8 µM | IC50 [2]: 3.17 µM | IC50 [3]: > 100 µM

CCOC(OCC)c1ccc(/C=C2\CCc3ccccc3C2=O)cc1
IC50 [1]: 58.2 µM | IC50 [3]: > 100 µM | Activity (RAW264.7 [7]): Active

CN1C/C(=C\c2ccc(N(C)C)cc2[N+](=O)[O-])C(=O)/C(=C/c2ccc(N(C)C)cc2[N+](=O)[O-])C1
IC50 [1]: 2.19 µM | IC50 [2]: 1.22 µM | IC50 [3]: 9.12 µM | IC50 (Lipoxygenase): 38.3 µM | inhibition at 10 µM (RAW264.7 [5]): 91% | inhibition at 10 µM (RAW264.7 [6]): 91%

O=C(/C=C/c1ccc(N2CCCC2)cc1)/C=C/c1ccc(N2CCCC2)cc1
IC50 [1]: 29.3 µM | IC50 [2]: 49.3 µM | IC50 [3]: 69.8 µM

CN(C)c1ccc(/C=C2\Cc3ccccc3C2=O)c([N+](=O)[O-])c1
IC50 [1]: 28 µM | IC50 [2]: 9.91 µM | IC50 [3]: 14.8 µM

CN(C)c1ccc(/C=C/C(=O)/C=C/c2ccc(N(C)C)cc2[N+](=O)[O-])c([N+](=O)[O-])c1
IC50 [1]: 18.2 µM | IC50 [2]: 3.96 µM | IC50 [3]: 15 µM | IC50 (Lipoxygenase): 103 µM | inhibition at 10 µM (RAW264.7 [6]): 76%

CCOC(OCC)c1ccc(/C=C2\CC/C(=C\c3ccc(C(OCC)OCC)cc3)C2=O)cc1
IC50 [3]: 14.8 µM

CCOC(OCC)c1ccc(/C=C2\Cc3ccccc3C2=O)cc1
IC50 [1]: 37.3 µM | IC50 [2]: 2.22 µM | IC50 [3]: 19.3 µM

CN(C)c1ccc(/C=C2\COC/C(=C\c3ccc(N(C)C)cc3[N+](=O)[O-])C2=O)c([N+](=O)[O-])c1
IC50 [1]: 7.79 µM | IC50 [2]: 0.72 µM | IC50 [3]: 18.6 µM | IC50 (Lipoxygenase): 44.7 µM | inhibition at 10 µM (RAW264.7 [5]): 73% | inhibition at 10 µM (RAW264.7 [6]): 76%

O=C1/C(=C/c2ccc(N3CCCC3)cc2)CNC/C1=C\c1ccc(N2CCCC2)cc1
IC50 [1]: 12.1 µM | IC50 [3]: > 100 µM

O=C1/C(=C/c2ccc(N3CCCC3)cc2)Cc2ccccc21
IC50 [1]: 67.3 µM | IC50 [3]: 54.6 µM | Activity (RAW264.7 [7]): Active | Activity (RAW264.7 [4]): Active
